Active and inactive are the calls of the source. No cut-off for these calls is given here.
Legend:
[1] = molecular target: T1, Metabotropic glutamate receptor 5 (Homo sapiens, UniProt P41594); test: Modulation of human recombinant mGluR5 expressed in CHO cells assessed as inhibition of glutamate-induced response at 10 uM; format: cell-based
Target sequence in this assay (P41594 21-1212 limits assumed): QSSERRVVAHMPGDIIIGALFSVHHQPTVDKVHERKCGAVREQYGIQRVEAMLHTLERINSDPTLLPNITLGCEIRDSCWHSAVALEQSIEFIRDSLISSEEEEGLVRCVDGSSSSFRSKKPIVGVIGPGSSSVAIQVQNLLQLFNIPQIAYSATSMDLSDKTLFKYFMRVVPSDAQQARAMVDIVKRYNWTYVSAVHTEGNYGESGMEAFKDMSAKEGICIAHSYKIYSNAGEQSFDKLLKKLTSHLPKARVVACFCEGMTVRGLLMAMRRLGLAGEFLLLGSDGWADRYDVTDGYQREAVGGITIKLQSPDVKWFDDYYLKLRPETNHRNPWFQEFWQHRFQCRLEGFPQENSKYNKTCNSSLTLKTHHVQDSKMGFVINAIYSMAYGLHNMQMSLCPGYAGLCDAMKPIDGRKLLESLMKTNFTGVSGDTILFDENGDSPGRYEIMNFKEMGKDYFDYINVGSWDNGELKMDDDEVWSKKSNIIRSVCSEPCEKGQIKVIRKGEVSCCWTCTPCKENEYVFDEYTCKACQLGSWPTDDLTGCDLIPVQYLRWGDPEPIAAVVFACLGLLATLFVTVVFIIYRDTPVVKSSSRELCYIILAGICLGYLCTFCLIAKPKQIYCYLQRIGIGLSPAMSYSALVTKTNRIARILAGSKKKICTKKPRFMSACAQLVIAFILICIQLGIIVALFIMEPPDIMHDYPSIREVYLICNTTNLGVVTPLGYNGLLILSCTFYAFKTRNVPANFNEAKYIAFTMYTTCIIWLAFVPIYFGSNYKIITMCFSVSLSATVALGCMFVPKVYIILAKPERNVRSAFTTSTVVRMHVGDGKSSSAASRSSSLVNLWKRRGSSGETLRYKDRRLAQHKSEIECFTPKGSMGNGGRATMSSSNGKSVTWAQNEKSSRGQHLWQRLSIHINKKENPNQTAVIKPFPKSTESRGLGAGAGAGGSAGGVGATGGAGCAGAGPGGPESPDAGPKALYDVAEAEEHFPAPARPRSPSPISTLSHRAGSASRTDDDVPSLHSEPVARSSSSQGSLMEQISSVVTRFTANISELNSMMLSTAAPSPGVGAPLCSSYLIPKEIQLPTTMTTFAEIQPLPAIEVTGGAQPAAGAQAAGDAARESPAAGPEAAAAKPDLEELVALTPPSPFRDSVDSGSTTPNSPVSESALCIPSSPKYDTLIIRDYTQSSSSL

[2] = molecular target: T1, Metabotropic glutamate receptor 5; test: Modulation of human recombinant mGluR5 expressed in CHO cells assessed as inhibition of glutamate-induced response; format: cell-based
Outline: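 Aequorin cell line with doxycycline-inducible human mGluR5, induced 18 h (600 ng/mL). Cells loaded with coelenterazine-h ≥4 h at room temperature, preincubated with compound ≥3 min, then challenged with glutamate at EC80. Luminescence read on FDSS 6000, normalized to digitonin or 20 μM ATP wells. IC50 from sigmoidal fit; mean of two determinations.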
Target sequence in this assay (P41594 whole entry): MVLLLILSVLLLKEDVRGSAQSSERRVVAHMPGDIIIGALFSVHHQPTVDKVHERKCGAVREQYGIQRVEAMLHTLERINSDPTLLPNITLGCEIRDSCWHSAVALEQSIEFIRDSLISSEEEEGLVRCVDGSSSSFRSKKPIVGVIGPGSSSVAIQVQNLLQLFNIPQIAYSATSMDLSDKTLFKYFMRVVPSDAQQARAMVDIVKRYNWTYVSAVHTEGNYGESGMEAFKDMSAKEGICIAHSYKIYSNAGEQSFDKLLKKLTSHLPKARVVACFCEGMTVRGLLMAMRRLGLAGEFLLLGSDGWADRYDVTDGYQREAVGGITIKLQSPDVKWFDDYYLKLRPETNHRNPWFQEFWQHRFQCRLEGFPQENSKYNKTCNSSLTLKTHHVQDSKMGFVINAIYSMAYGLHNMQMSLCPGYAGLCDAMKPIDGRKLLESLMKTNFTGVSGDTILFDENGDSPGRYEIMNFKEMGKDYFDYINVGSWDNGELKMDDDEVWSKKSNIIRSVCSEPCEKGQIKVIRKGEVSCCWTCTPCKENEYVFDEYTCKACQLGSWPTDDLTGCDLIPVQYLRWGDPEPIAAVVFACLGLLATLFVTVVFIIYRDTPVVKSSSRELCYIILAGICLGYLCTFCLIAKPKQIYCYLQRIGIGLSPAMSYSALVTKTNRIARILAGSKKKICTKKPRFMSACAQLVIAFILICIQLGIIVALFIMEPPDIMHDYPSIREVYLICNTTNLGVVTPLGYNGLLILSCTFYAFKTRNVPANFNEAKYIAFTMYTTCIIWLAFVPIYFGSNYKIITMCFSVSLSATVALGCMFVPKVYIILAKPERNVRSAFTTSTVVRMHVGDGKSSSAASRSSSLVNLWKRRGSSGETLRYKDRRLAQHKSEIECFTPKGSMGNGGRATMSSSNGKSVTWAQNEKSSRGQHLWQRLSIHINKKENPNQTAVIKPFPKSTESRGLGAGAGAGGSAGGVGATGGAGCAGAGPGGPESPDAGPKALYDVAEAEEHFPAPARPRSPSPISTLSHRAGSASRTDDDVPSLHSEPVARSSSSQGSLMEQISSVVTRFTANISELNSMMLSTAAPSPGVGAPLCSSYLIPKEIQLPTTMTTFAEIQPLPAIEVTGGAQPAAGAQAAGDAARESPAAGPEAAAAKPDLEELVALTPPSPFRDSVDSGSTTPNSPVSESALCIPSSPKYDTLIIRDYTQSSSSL

Brain = test: Drug level in Sprague-Dawley rat brain at 3 mg/kg, ip; format: ADME, organism-based; parameters: dose 3 mg/kg, route intraperitoneal; settings: in vivo, read-out: Drug uptake
Outline: (§1)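 Male Sprague-Dawley rats (200-250 g, n = 4) given 3 mg/kg ip in 45% HPβCD. Trunk blood and brain taken at sacrifice. Brain homogenized at 40 mg/mL in 95:5 water:acetonitrile with 0.1% formic acid. Plasma or homogenate precipitated with acetonitrile, dried, reconstituted and measured by LC/MS/MS.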

Rattus norvegicus [3] = test: Ex vivo receptor occupancy of mGluR5 receptor in Sprague-Dawley rat brain at 3 mg/kg, ip after 60 mins; format: functional; settings: route intraperitoneal
Outline: (§2)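 Male Sprague-Dawley rats (n = 4) dosed 3 mg/kg ip in 45% HPβCD. At set times postdose, iv tail-vein 3H-mPEPy tracer; decapitated 2 min later. Striatum and cerebellum sections imaged 12 h on β-imager. %RO derived from striatum:cerebellum signal ratio relative to vehicle animals; mean ± SEM.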

Rattus norvegicus [4] = test: Ex vivo receptor occupancy of mGluR5 receptor in po dosed Sprague-Dawley rat brain after 60 mins; format: functional; settings: 1 h
Outline: (§3)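 Male Sprague-Dawley rats (200-250 g, n = 4) dosed ip or po at 0.3, 1, 3, 10, 30 mg/kg in 45% HPβCD. After 60 min, iv 3H-mPEPy tracer; killed 2 min later. Striatal versus cerebellar radioactivity on β-imager gives %RO against vehicle. Dose-occupancy curves fitted.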

[5] = molecular target: Metabotropic glutamate receptor 5 (Rattus norvegicus, UniProt P31424); test: Displacement of [3H]-MPEP from mGluR5 in rat cortical membranes; format: cell membranes, Membrane
Metabotropic glutamate receptor 5 (Rattus norvegicus, UniProt P31424), sequence (P31424 whole entry): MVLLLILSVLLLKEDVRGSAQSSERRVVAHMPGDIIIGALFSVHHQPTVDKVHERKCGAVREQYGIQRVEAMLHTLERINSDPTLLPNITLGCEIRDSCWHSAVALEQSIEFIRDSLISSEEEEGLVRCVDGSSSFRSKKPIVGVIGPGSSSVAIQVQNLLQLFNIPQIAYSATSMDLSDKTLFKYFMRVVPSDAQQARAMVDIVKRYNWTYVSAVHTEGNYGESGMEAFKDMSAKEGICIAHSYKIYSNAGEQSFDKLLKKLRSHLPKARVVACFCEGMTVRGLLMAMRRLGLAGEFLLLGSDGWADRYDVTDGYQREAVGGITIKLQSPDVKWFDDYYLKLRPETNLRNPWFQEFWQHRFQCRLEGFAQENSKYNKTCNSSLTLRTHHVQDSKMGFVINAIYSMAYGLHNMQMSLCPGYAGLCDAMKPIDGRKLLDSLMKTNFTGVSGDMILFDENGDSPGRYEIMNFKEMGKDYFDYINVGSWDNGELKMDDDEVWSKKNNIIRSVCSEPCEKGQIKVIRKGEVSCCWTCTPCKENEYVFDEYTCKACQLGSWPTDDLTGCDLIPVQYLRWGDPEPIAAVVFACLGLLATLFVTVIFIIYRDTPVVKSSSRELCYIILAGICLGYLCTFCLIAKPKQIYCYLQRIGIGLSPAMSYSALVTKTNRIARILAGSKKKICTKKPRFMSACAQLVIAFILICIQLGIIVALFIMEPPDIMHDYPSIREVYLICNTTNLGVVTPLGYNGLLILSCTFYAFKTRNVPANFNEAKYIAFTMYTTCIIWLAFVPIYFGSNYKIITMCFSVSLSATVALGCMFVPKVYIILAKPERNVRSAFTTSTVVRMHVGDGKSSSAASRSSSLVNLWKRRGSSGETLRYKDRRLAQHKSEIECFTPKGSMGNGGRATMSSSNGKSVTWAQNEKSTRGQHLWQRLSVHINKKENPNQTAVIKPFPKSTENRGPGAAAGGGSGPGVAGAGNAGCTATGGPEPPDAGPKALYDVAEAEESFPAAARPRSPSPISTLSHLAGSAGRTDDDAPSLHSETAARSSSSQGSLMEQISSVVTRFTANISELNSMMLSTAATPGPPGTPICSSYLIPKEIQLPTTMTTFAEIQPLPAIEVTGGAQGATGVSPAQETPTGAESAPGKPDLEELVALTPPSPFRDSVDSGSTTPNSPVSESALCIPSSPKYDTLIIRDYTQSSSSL
Outline: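 Competition binding against [3H]-MPEP on rat cortical membranes, run in duplicate. Nonspecific binding defined with a 200-fold excess of reference modulator. Incubated 120 min at 4 °C in 0.1 mL, filtered on PEI-presoaked GF-C filters, washed with cold 50 mM Tris-HCl pH 7.4, scintillation counted. Ki reported as mean of two determinations; MPEP used as control.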

Plasma = test: Drug level in Sprague-Dawley rat plasma at 3 mg/kg, ip; format: ADME, organism-based; parameters: dose 3 mg/kg, route intraperitoneal; settings: in vivo; outline: as §1
[6] = Half life in rhesus monkey at 1 mg/kg, po; format: ADME, organism-based, Macaca mulatta; parameters: dose 1 mg/kg, route oral; settings: in vivo
Outline: (§4)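 Male Rhesus monkeys, 3 per cohort; 1 mg/kg iv or oral gavage. Vehicle 40% hydroxypropyl-βCD:50 mM potassium phosphate pH 6.0 (50:50), 0.5 mg/mL nominal, filtered. Femoral vein blood predose and 5 min to 24 h. K3EDTA plasma, protein precipitation with internal standard, LC/MS/MS (LLOQ 2.5 ng/mL). Noncompartmental PK parameters.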

[7] = Cmax in Sprague-Dawley rat at 2 mg/kg, po; format: ADME, organism-based; parameters: dose 2 mg/kg, route oral; settings: in vivo
Outline: (§5)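 Male Sprague-Dawley rats, 3 per cohort; 2 mg/kg iv or 2 and 10 mg/kg oral gavage. Vehicle 40% hydroxypropyl-βCD:50 mM potassium phosphate pH 6.0 (50:50), 0.5 mg/mL nominal, filtered. Jugular-cannula blood predose and 5 min to 24 h. K2-EDTA plasma, methanol precipitation with internal standard, LC/MS/MS (LLOQ 2.5 ng/mL). Noncompartmental analysis.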

[8] = Cmax in Sprague-Dawley rat at 10 mg/kg, po; format: ADME, organism-based; parameters: dose 10 mg/kg, route oral; settings: in vivo; outline: as §5
[9] = Oral bioavailability in Sprague-Dawley rat at 2 mg/kg; format: ADME, organism-based; settings: in vivo; outline: as §5
[10] = Oral bioavailability in rhesus monkey at 1 mg/kg; format: ADME, organism-based, Macaca mulatta; settings: in vivo; outline: as §4
[11] = Cmax in Sprague-Dawley rat at 2 mg/kg, iv; format: ADME, organism-based; parameters: dose 2 mg/kg, route intravenous; settings: in vivo; outline: as §5
[12] = Half life in rhesus monkey at 1 mg/kg, iv; format: ADME, organism-based, Macaca mulatta; parameters: dose 1 mg/kg, route intravenous; settings: in vivo; outline: as §4
[13] = AUC (0 to t) in rhesus monkey at 1 mg/kg, iv; format: ADME, organism-based, Macaca mulatta; parameters: dose 1 mg/kg, route intravenous; settings: plasma; outline: as §4
[14] = AUC (0 to t) in Sprague-Dawley rat at 10 mg/kg, po; format: ADME, organism-based; parameters: dose 10 mg/kg, route oral; settings: plasma; outline: as §5
Rhesus monkey = test: Cmax in rhesus monkey at 1 mg/kg, iv; format: ADME, organism-based, Macaca mulatta; parameters: dose 1 mg/kg, route intravenous; settings: in vivo; outline: as §4
[15] = AUC (0 to t) in Sprague-Dawley rat at 2 mg/kg, po; format: ADME, organism-based; parameters: dose 2 mg/kg, route oral; settings: plasma; outline: as §5
[16] = Cmax in rhesus monkey at 1 mg/kg, po; format: ADME, organism-based, Macaca mulatta; parameters: dose 1 mg/kg, route oral; settings: in vivo; outline: as §4
[17] = Half life in Sprague-Dawley rat at 10 mg/kg, po; format: ADME, organism-based; parameters: dose 10 mg/kg, route oral; settings: in vivo; outline: as §5
[18] = Volume of distribution in Sprague-Dawley rat at 2 mg/kg, iv; format: ADME, organism-based; parameters: dose 2 mg/kg, route intravenous; settings: in vivo; outline: as §5
[19] = AUC (0 to t) in rhesus monkey at 1 mg/kg, po; format: ADME, organism-based, Macaca mulatta; parameters: dose 1 mg/kg, route oral; settings: plasma; outline: as §4
[20] = molecular target: Kappa-type opioid receptor (Homo sapiens) (UniProt P41145); test: Inhibition of kappa opioid receptor at 10 uM
Kappa-type opioid receptor (Homo sapiens), sequence (P41145 whole entry): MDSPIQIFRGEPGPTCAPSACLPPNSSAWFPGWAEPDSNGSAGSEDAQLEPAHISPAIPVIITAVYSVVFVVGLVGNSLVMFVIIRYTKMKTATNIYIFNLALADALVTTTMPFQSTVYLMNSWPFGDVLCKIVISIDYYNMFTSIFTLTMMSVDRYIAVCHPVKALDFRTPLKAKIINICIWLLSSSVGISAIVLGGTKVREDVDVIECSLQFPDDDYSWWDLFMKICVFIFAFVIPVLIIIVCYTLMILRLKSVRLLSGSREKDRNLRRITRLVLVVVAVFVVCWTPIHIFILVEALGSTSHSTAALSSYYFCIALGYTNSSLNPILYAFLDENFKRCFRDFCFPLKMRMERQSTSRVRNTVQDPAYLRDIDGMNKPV

Rattus norvegicus [21] = test: Ex vivo receptor occupancy of mGluR5 receptor in Sprague-Dawley rat brain at 3 mg/kg, ip after 24 hrs; format: functional, organism-based; parameters: dose 3 mg/kg; outline: as §2
Rattus norvegicus [22] = test: Ex vivo receptor occupancy of mGluR5 receptor in ip dosed Sprague-Dawley rat brain after 60 mins; format: functional; settings: 1 h; outline: as §3
[23] = (§6) Half life in Sprague-Dawley rat at 2 mg/kg, iv; format: ADME, organism-based; parameters: dose 2 mg/kg, route intravenous; settings: Sprague-Dawley, in vivo; outline: as §5
Rattus norvegicus [24] = test: as §6; format: ADME, organism-based; parameters: dose 2 mg/kg, route intravenous; settings: in vivo; outline: as §5
[25] = AUC (0 to t) in Sprague-Dawley rat at 2 mg/kg, iv; format: ADME, organism-based; parameters: dose 2 mg/kg, route intravenous; settings: plasma; outline: as §5
[26] = Half life in Sprague-Dawley rat at 2 mg/kg, po; format: ADME, organism-based; parameters: dose 2 mg/kg, route oral; settings: in vivo; outline: as §5
[27] = Clearance in Sprague-Dawley rat at 2 mg/kg, iv; format: ADME, organism-based; parameters: dose 2 mg/kg, route intravenous; settings: in vivo; outline: as §5
[28] = Oral bioavailability in Sprague-Dawley rat at 10 mg/kg; format: ADME, organism-based; settings: in vivo; outline: as §5
[29] = Clearance in rhesus monkey at 1 mg/kg, iv; format: ADME, organism-based, Macaca mulatta; parameters: dose 1 mg/kg, route intravenous; settings: in vivo; outline: as §4
[30] = Volume of distribution in rhesus monkey at 1 mg/kg, iv; format: ADME, organism-based, Macaca mulatta; parameters: dose 1 mg/kg, route intravenous; settings: in vivo; outline: as §4
Rattus norvegicus [31] = test: Ex vivo receptor occupancy of mGluR5 receptor in Sprague-Dawley rat brain at 3 mg/kg, ip after 2 hrs; format: functional; settings: route intraperitoneal; outline: as §2
Rattus norvegicus [32] = test: Ex vivo receptor occupancy of mGluR5 receptor in Sprague-Dawley rat brain at 3 mg/kg, ip after 30 mins; format: functional; settings: route intraperitoneal; outline: as §2

## CC(C)c1nc2c(o1)CN(c1cccc(C#N)c1)CC2
[1]
  inhibition: 6%

## N#Cc1cccc(N2CCc3nc(-c4cccnc4)oc3C2)c1
[1]
  inhibition: 14%

## CC(C)N1CCc2oc(-c3ccccn3)nc2C1
[1]
  inhibition: 0%

## N#Cc1cccc(N2CCc3oc(-c4ccncc4)nc3C2)c1
[1]
  inhibition: 30%

## N#Cc1cccnc1N1CCc2nc(-c3ccccc3)oc2C1
[1]
  inhibition: 79%

## N#Cc1cccc(N2CCc3nc(-c4ccccn4)oc3C2)c1
[2]
  IC50: 290 nM

## N#Cc1cccnc1N1CCc2oc(-c3ccccn3)nc2C1
[2]
  IC50: 110 nM

## COC(=O)N1CCc2oc(-c3ccccn3)nc2C1
[1]
  inhibition: 11%

## N#Cc1cccc(N2CCc3oc(-c4ccccn4)nc3C2)c1
[2]
  IC50: 60 nM

## N#Cc1cccc(N2CC3N=C(c4ccccn4)OC3C2)c1 (stereo not drawn)
[2]
  IC50: 219 nM

## N#Cc1cccc(CN2CCc3nc(-c4ccccn4)oc3C2)c1
[1]
  inhibition: 55%

## N#Cc1cccc(N2CCc3nc(C4CCCCN4)oc3C2)c1 (racemic)
[1]
  inhibition: 79%

## c1ccc(-c2nc3c(o2)CCN(C2CCNCC2)C3)nc1
[1]
  inhibition: 0%

## N#Cc1cc(F)cc(N2CCc3oc(-c4ccccn4)nc3C2)c1
Brain
  concentration: 1290 nM
Rattus norvegicus [3]
  Activity: 45%
Rattus norvegicus [4]
  ED50: > 30 mg/kg
[5]
  Ki: 17 nM
[2]
  IC50: 28 nM

## N#Cc1cccnc1N1CCc2nc(-c3ccccn3)oc2C1
[2]
  IC50: 640 nM

## c1ccc(-c2nc3c(o2)CCN(C2CCCCC2)C3)nc1
[1]
  inhibition: 0%

## N#Cc1cccc(C(=O)N2CCc3nc(-c4ccccn4)oc3C2)c1
[2]
  IC50: 2600 nM

## N#Cc1cccc(N2CCc3nc(C4CCCCC4)oc3C2)c1
[1]
  inhibition: 79%

## N#Cc1cccc(S(=O)(=O)N2CCc3nc(-c4ccccn4)oc3C2)c1
[1]
  inhibition: 14%

## N#Cc1cc(F)cc(N2CCc3nc(-c4ccccn4)[nH]c3C2)c1
[1]
  inhibition: 34%

## c1ccc(N2CCc3oc(-c4ccccn4)nc3C2)cc1
[2]
  IC50: 330 nM

## Cc1nc2c(o1)CCN(c1ncccc1C#N)C2
[1]
  inhibition: 7%

## N#Cc1cc(F)cc(N2CCn3nc(-c4ccccn4)nc3C2)c1
[2]
  IC50: 346 nM

## N#Cc1cc(F)cc(N2CCn3cc(-c4ccccn4)nc3C2)c1
[2]
  IC50: 153 nM

## N#Cc1cc(F)cc(N2CCc3nc(-c4ccccn4)sc3C2)c1
[1]
  inhibition: 52%

## N#Cc1cccnc1N1CCc2oc(-c3ccccc3)nc2C1
[2]
  IC50: 1200 nM

## N#Cc1cc(F)cc(N2CCCc3oc(-c4ccccn4)nc3C2)c1
Plasma
  concentration: 1430 nM
[6]
  half-life: 37.8 min
[7]
  Cmax: 620 nM
[8]
  Cmax: 2730 nM
[9]
  bioavailability: 31%
[10]
  bioavailability: 10%
[11]
  Cmax: 5250 nM
[12]
  half-life: 40.2 min
[13]
  AUC(0-t): 3.06 µM·h
[14]
  AUC(0-t): 3.36 µM·h
Rattus norvegicus [3]
  Activity: 82%
Rhesus monkey
  Cmax: 5080 nM
[15]
  AUC(0-t): 0.7 µM·h
[16]
  Cmax: 210 nM
[17]
  half-life: 54.6 min
[18]
  Vd: 2.38 L/kg
[5]
  Ki: 17 nM
[19]
  AUC(0-t): 0.28 µM·h
[20]
  inhibition: 77%
Rattus norvegicus [21]
  Activity: inactive
Rattus norvegicus [22]
  ED50: 0.9 mg/kg
[23]
  half-life: 37.2 min
Rattus norvegicus [24]
  Drug uptake: 1096 nM
[25]
  AUC(0-t): 2.26 µM·h
[26]
  half-life: 46.2 min
[27]
  clearance: 46.5 mL/min/kg
[28]
  bioavailability: 30%
[29]
  clearance: 16.3 mL/min/kg
[30]
  Vd: 0.95 L/kg
Rattus norvegicus [31]
  Activity: 55%
Rattus norvegicus [32]
  Activity: 85%
[2]
  IC50: 16 nM

## N#Cc1cc(F)cc(N2CCc3nc(-c4ccccn4)oc3C2)c1
[2]
  IC50: 54 nM
